This note sets out measurements from ChEMBL document CHEMBL3392992, “Synthesis, antiproliferative activity, and in silico insights of new 3-benzoylamino-benzo[b]thiophene derivatives” (Eur J Med Chem, 2015).

The test system of series [1] is HeLa. Nature of the series: Toxicity against human HeLa cells assessed as effect on cell membrane integrity at 1 to 20 uM after 48 hrs by trypan blue dye exclusion method. It is filed as cell-based.
Series [2] concerns HeLa. Nature of the series: Antiproliferative activity against human HeLa cells assessed as reduction in cell proliferation after 48 hrs by MTT assay. The series is classed as functional. A digest of the protocol: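 HeLa cells grown with FBS, 2 mM L-glutamine, penicillin/streptomycin at 37 °C, 5% CO2, seeded at 1.0 × 10^4 cells/cm2 (approx.). After 24 h, medium switched to 5% FBS medium with compounds diluted from 20 mM DMSO stocks, 50 to 0.05 µM, final DMSO ≤0.25% (vehicle control). Incubated 48 h. MTT 0.5 mg/mL for 4 h at 37 °C, formazan dissolved in DMSO, OD 570 nm. GI50 by linear regression of percent growth vs control. Three experiments, each in quadruplicate.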
(In general: Tetrazolium dyes change colour on reduction, which living cells bring about.)

Series [3] relates to HeLa. Nature of the series: Induction of cell cycle arrest in human HeLa cells assessed as increase in accumulation at subG0/G1 phase after 24 to 48 hrs by propidium iodide staining based flow cytometry. It is filed as functional. The note with it: TDE = time-dependent effect. (In general: A flow cytometer gives signals particle by particle.)

`CCOC(=O)c1sc2ccc(N)cc2c1NC(=O)c1cc(OC)c(OC)c(OC)c1`: the Activity result in series [1] is “Non-toxic”; in series [3] it was “tde”. In addition, the GI50 (usually the concentration that inhibits growth by half) in series [2] came out at 4.66 µM.
As for `CCOC(=O)c1sc2ccc(NCc3c[nH]cn3)cc2c1NC(=O)c1ccccc1`, in series [1], the Activity entry was “Non-toxic”. Also, the GI50 in series [2] was 17.9 µM.
In the case of `CCOC(=O)c1sc2ccc(NCc3nc[nH]c3C)cc2c1NC(=O)c1ccc(F)c(Cl)c1`, the figures for the Activity entry in series [1] and in series [3] were “Non-toxic” and “tde”, respectively. The GI50 in series [2] was 2.91 µM.
For `CCOC(=O)c1sc2ccc(NCc3nc[nH]c3C)cc2c1NC(=O)c1ccc(C)cc1`, in series [1], the Activity entry is recorded as “Non-toxic”. For the same molecule, the GI50 in series [2] is 11.4 µM.
In the same order, the values of `CCOC(=O)c1sc2ccc(N)cc2c1NC(=O)c1ccccc1` are “Non-toxic” and above 50 µM.
In the same order, the values of `CCOC(=O)c1sc2ccc(NCc3c[nH]cn3)cc2c1NC(=O)c1ccc(F)c(Cl)c1` are “Non-toxic” and 10.7 µM.
In the same order, the values of `CCOC(=O)c1sc2ccc(N)cc2c1NC(=O)c1ccc(C(F)(F)F)cc1` are “Non-toxic” and 6.68 µM.
Turning to `CCOC(=O)c1sc2ccc(NCc3c[nH]cn3)cc2c1NC(=O)c1ccc(C)cc1`, the Activity entry in series [1] is given as “Non-toxic”. In addition, the GI50 in series [2] is 11.7 µM.
Consider `CCOC(=O)c1sc2ccc(NCc3nc[nH]c3C)cc2c1NC(=O)c1cc(OC)c(OC)c(OC)c1`, for which the Activity result was “Non-toxic” in series [1] and “tde” in series [3]. Moreover, the GI50 in series [2] was 2.23 µM.
`CCOC(=O)c1sc2ccc(NCc3nc[nH]c3C)cc2c1NC(=O)c1ccc(OC)cc1`: the Activity entry in series [1] is “Non-toxic”. Also, the GI50 in series [2] amounted to 8.22 µM.
In the same order, the values of `CCOC(=O)c1sc2ccc(N)cc2c1NC(=O)c1ccc(F)c(Cl)c1` are “Non-toxic” and 12.3 µM.
In the same order, the values of `CCOC(=O)c1sc2ccc(N)cc2c1NC(=O)c1ccc(C)cc1` are “Non-toxic” and 24.4 µM.
In the same order, the values of `CCOC(=O)c1sc2ccc(NCc3c[nH]cn3)cc2c1NC(=O)c1cc(OC)c(OC)c(OC)c1` are “Non-toxic” and 6.79 µM.
As to `CCOC(=O)c1sc2ccc(NCc3nc[nH]c3C)cc2c1NC(=O)c1ccccc1`, the Activity entry in series [1] is “Non-toxic”. For the same molecule, the GI50 in series [2] is 23.3 µM.
`CCOC(=O)c1sc2ccc(N)cc2c1NC(=O)c1ccc(OC)cc1`: the Activity entry in series [1] was “Non-toxic”. Further, the GI50 in series [2] was above 50 µM.
The corresponding values for `CCOC(=O)c1sc2ccc(NCc3c[nH]cn3)cc2c1NC(=O)c1ccc(OC)cc1` are “Non-toxic” and 12.9 µM.
The corresponding values for `CCOC(=O)c1sc2ccc(NCc3c[nH]cn3)cc2c1NC(=O)c1ccc(C(F)(F)F)cc1` are “Non-toxic” and 16.8 µM.
In the same order, the values of `CCOC(=O)c1sc2ccc(NCc3nc[nH]c3C)cc2c1NC(=O)c1ccc(C(F)(F)F)cc1` are “Non-toxic” and 12.8 µM.
